Values after ≈ are worked out from the molar mass of the structure shown. Where two headings read alike, the source gives them in different places.
Assays:
[1] = test system: MCF-7 (human breast cancer cells); assay: MTT cell viability assay on MCF-7 cells; assay type: cell-based; settings: for IC50 / inhibition at 30 µg/mL / inhibition at 60 µg/mL / inhibition at 130 µg/mL / inhibition at 250 µg/mL / inhibition at 500 µg/mL / inhibition at 1000 µg/mL: Homo sapiens, MCF7, 48 h; for IC50: read-out: IC50 µg/mL on MCF-7; for inhibition at 30 µg/mL / inhibition at 60 µg/mL / inhibition at 130 µg/mL / inhibition at 250 µg/mL / inhibition at 500 µg/mL / inhibition at 1000 µg/mL: read-out: Inhibition (%) of MCF-7 Cells
In short: (§1)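 PC3 cells grown in RPMI-1640 and MCF-7 cells in DMEM, each with 10% heat-inactivated FBS, penicillin/streptomycin, L-glutamine and amphotericin B. Seeded at 2 × 10^4 cells/well and grown to ~70% confluence (37°C, 5% CO2). Test compounds given as eight serial dilutions, starting at 1 mg/mL for drugs and 2.5 mg/mL for extract, for 48 h. MTT (5 mg/mL solution) added for 4 h at 25°C; A570 read.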

[2] = test system: PC3 (human prostate cancer cells); assay: MTT cell viability assay on PC3 cells; assay type: cell-based; settings: for IC50 / inhibition at 30 µg/mL / inhibition at 60 µg/mL / inhibition at 130 µg/mL / inhibition at 250 µg/mL / inhibition at 500 µg/mL / inhibition at 1000 µg/mL: Homo sapiens, PC-3, 48 h; for IC50: read-out: IC50 µg/mL on PC3; for inhibition at 30 µg/mL / inhibition at 60 µg/mL / inhibition at 130 µg/mL / inhibition at 250 µg/mL / inhibition at 500 µg/mL / inhibition at 1000 µg/mL: read-out: Inhibition (%) of PC3 Cells; for cytotoxicity activity (in words): PC3
In short: as §1

[3] = ref Salemaldajeh et al., 2015; Emad et al., 2018; cited from earlier work
[4] = Pharmacokinetic study of CBZ in rat plasma; assay type: in vivo, rat (Sprague Dawley)
In short: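 Male and female Sprague Dawley rats (~200 g), seven per group, fasted 24 h. Given 10 mg/kg by oral gavage, alone or after 30 mg/kg extract by gavage (three days before, repeated 30 min pre-dose). Orbital blood collected into EDTA from 0–24 h. Plasma precipitated with acetonitrile containing metronidazole benzoate internal standard, then C18 HPLC-UV at 285 nm. Calibration 75–5,000 ng/mL; samples run in duplicate.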

[5] = after oral administration; ref Salemaldajeh et al., 2015; Emad et al., 2018; cited from earlier work
[6] = rat plasma, ref Salemaldajeh et al., 2015, cited from earlier work
[7] = both, Sprague Dawley, rat, plasma, po, 10 mg/kg
[8] = rat plasma, CBZ 10 mg/kg oral gavage, alone, listed as CBZ alone

| IC50 [1] [µg/mL] | IC50 [2] [µg/mL] | SMILES | inhibition at 30 µg/mL [1] [%] | inhibition at 60 µg/mL [1] [%] | inhibition at 130 µg/mL [1] [%] | inhibition at 250 µg/mL [1] [%] | inhibition at 500 µg/mL [1] [%] | inhibition at 1000 µg/mL [1] [%] | inhibition at 30 µg/mL [2] [%] | inhibition at 60 µg/mL [2] [%] | inhibition at 130 µg/mL [2] [%] | inhibition at 250 µg/mL [2] [%] | inhibition at 500 µg/mL [2] [%] | inhibition at 1000 µg/mL [2] [%] | cytotoxicity activity (in words) ([2]; MTT, 48 h) | also measured |
| --- | --- | --- | --- | --- | --- | --- | --- | --- | --- | --- | --- | --- | --- | --- | --- | --- |
| – | – | N.N.[Cl][Pt][Cl] [Cisplatin] | – | – | – | – | – | – | – | – | – | – | – | – | – | IC50 µg/mL on MCF-7 ([1]; MTT, 48 h, mean ± SD): 14.6 ± 2.4 µg/mL; IC50 µg/mL on PC3 ([2]; MTT, 48 h, mean ± SD): 8.6 ± 1.5 µg/mL |
| > 1000 | > 1000 | CCCC(CCC)C(=O)O [VPA, valproic acid] | 10.6 | 8.5 | 13.4 | 15.7 | 14.7 | 24.9 | 19.8 | 10.7 | 2.62 | 0.74 | 0.24 | 26.7 | weak | cytotoxicity activity (in words) ([1]; MCF-7, MTT, 48 h): weak |
| 250 ± 44 (≈ 1060 µM) | 130 ± 27 (≈ 550 µM) | NC(=O)N1c2ccccc2C=Cc2ccccc21 [CBZ, carbamazepine] | 11.9 | 19.7 | 30.1 | 53.2 | 69.3 | 83.3 | 29.7 | 31.4 | 53 | 87.5 | 95.1 | 93.4 | robust | drug excreted unchanged without metabolism [3]: about 5%; concentration at 24 h ([4]; both, Sprague Dawley, rat, plasma, oral, 10 mg/kg): 65.2 ng/mL; Cmax [4, 7]: 4630 ng/mL; Tmax [4, 7]: 3.5 h; k el [4, 7]: 5e-05 s⁻¹; AUC (0–24 h) [4, 8]: 49225 ng·h/mL; Half-life [4, 8]: 3.78 h; binds to plasma proteins [5]: approximately 75%; Cmax ([6]; CBZ alone): 4,130 ng/mL; Cmax ([6]; CBZ combined with graviola juice): 2,886 ng/mL |
| 0.64 ± 0.04 (≈ 1.18 µM) | 0.62 ± 0.06 (≈ 1.14 µM) | COc1cccc2c1C(=O)c1c(O)c3c(c(O)c1C2=O)C[C@@](O)(C(=O)CO)C[C@@H]3O[C@H]1C[C@H](N)[C@H](O)[C@H](C)O1 [Doxorubicin] | – | – | – | – | – | – | – | – | – | – | – | – | – | – |

Source: article PMC10505864 (Asian Pacific Journal of Cancer Prevention : APJCP, 2023)
